In ChEMBL document CHEMBL5661976 (Cancer Res, 2007):
Activity calls are given as the source filed them. The calls are words filed in the database; no cut-off is given here.

Assays:
NCI-H441 = assay: cells; type: functional, cell-based; settings: Homo sapiens, NCI-H441, 72 h
BaF3 [1] = assay: cells; type: functional, cell-based; settings: Mus musculus, BaF3, 72 h
BaF3 [2] = assay: cells; type: functional, cell-based; settings: Mus musculus, BaF3, 72 h; remark: listed apart in the source
A549 = assay: cells; type: functional, cell-based; settings: Homo sapiens, A549, 72 h
HCC827 [3] = settings: Homo sapiens, dose 1-10000 nmol/L, time 12.0 hrs
cells [4] = type: functional, cell-based; settings: Homo sapiens, NCI-H1819, 72 h
BaF3 [5] = assay: cells; type: functional, cell-based; settings: Mus musculus, BaF3, 72 h; remark: listed apart in the source
HCC827 [6] = assay: Antiproliferative activity against human HCC827 cells harboring EGFR Del E746_A750 mutant transfected with GFP assessed as inhibition of cell growth incubated for 72 hrs by MTS assay; type: functional, cell-based; settings: HCC827, 72 h
Method in brief: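 MTS viable-cell assay (bioreduction to soluble formazan, spectrophotometric read) after 72 h drug exposure; cell numbers set empirically.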

NCI-H3255 [7] = assay: cells; type: functional, cell-based; settings: Homo sapiens, NCI-H3255, 72 h
[8] = molecular target: Protein kinase C alpha type (Homo sapiens, UniProt P17252); assay: Inhibition of recombinant PKCa (unknown origin)
Wee1-like protein kinase = Wee1-like protein kinase (Homo sapiens, UniProt P30291); assay: Inhibition of recombinant Wee1 (unknown origin)
[9] = molecular target: Receptor tyrosine-protein kinase erbB-2 (Mus musculus, UniProt P70424); assay: Inhibition of ERBB2 expressed in mouse NIH3T3 cells; type: cell-based
[10] = molecular target: Cyclin-dependent kinase 4/cyclin D (Homo sapiens, UniProt P11802); assay: Inhibition of recombinant CDK4/Cyclin D (unknown origin); type: protein-complex assay
Casein kinase 2 = Casein kinase 2 (Homo sapiens, UniProt P67870+P68400+P19784+Q8NEV1); assay: Inhibition of recombinant CK2 (unknown origin); type: protein assay
[11] = molecular target: MAP kinase-activated protein kinase 2 (Homo sapiens, UniProt P49137); assay: Inhibition of recombinant MAPKAP-K2 (unknown origin)
[12] = Inhibition of recombinant p70S6K (unknown origin); parameters: species or system Homo sapiens
[13] = Inhibition of recombinant Bir Kinase (unknown origin); parameters: species or system Homo sapiens
HCC827 [14] = assay: Antitumor activity against human HCC827 cells expressing EGFR Del/T790M mutant xenografted in nude mouse assessed as inhibition of tumor growth at 10 mg/kg/day, po administered for 95 days and measured thrice weekly; type: functional, organism-based; settings: time 95.0 day
Method in brief: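 Nu/nu mice under 2% isoflurane/oxygen inoculated s.c. in lower-right flank with 5 × 10^6 HCC827-GFP or HCC827-Del/T790M cells in 0.2 mL PBS; randomized at mean tumor 400 to 500 mm3. Daily oral gavage 10 mg/kg/d; caliper volume = length × width² × 0.52; body weight monitored daily; ended when control tumors reached 2000 mm3.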

[15] = molecular target: Receptor tyrosine-protein kinase erbB-3 (Homo sapiens) (UniProt P21860); assay: Inhibition of ERBB3 phosphorylation in human HCC827 cells expressing GFP at 1 to 10000 nmol/L incubated for 12 hrs by Western blotting analysis; type: cell-based; settings: dose 1-10000 nmol/L
BaF3 [16] = assay: cells; type: functional, cell-based; settings: Mus musculus, BaF3, 72 h; remark: listed apart in the source
[17] = molecular target: Tyrosine-protein kinase CSK (Homo sapiens, UniProt P41240); assay: Inhibition of recombinant CSK (unknown origin)
BaF3 [18] = assay: cells; type: functional, cell-based; settings: Mus musculus, BaF3, 72 h; remark: listed apart in the source
NCI-H3255 [19] = assay: Induction of apoptosis in human NCI-H3255 cells assessed as increase in cleavage of PARP at 1 micromol/L incubated for 72 hrs by Western blotting analysis; type: functional, cell-based; settings: dose 1.0 µmol/L
NCI-H3255 [20] = assay: cells; type: functional, cell-based; settings: Homo sapiens, NCI-H3255, 72 h; remark: listed apart in the source
[21] = molecular target: Glycogen synthase kinase-3 beta (Homo sapiens, UniProt P49841); assay: Inhibition of recombinant GSK3b (unknown origin)
[22] = Inhibition of recombinant PKB delta ph mutant (unknown origin); parameters: species or system Homo sapiens
NCI-H3255 [23] = assay: cells; type: functional, cell-based; settings: Homo sapiens, NCI-H3255, 72 h; remark: listed apart in the source
cells [24] = type: functional, cell-based; settings: Homo sapiens, NCI-H820, 72 h
[25] = molecular target: Insulin-like growth factor 1 receptor (Homo sapiens, UniProt P08069); assay: Inhibition of recombinant IGF1R (unknown origin)
[26] = molecular target: Mitogen-activated protein kinase 12 (Homo sapiens, UniProt P53778); assay: Inhibition of recombinant SAPK3/p38gamma (unknown origin)
[27] = Inhibition of recombinant CDK2/Cyclin A (unknown origin); parameters: species or system Homo sapiens
HCC827 [28] = assay: cells; type: functional, cell-based; settings: Homo sapiens, HCC827, 72 h
NCI-H3255 [29] = assay: cells; type: functional, cell-based; settings: Homo sapiens, NCI-H3255, 72 h; remark: listed apart in the source
[30] = molecular target: Ribosomal protein S6 kinase alpha-1 (Homo sapiens, UniProt Q15418); assay: Inhibition of recombinant MAPKAP-K1a (unknown origin)
BaF3 [31] = assay: cells; type: functional, cell-based; settings: Mus musculus, BaF3, 72 h; remark: listed apart in the source
PC-9 = assay: cells; type: functional, cell-based; settings: Homo sapiens, PC-9, 72 h
Casein kinase I = assay: Inhibition of recombinant CK1 (unknown origin); type: protein assay, Homo sapiens
[32] = molecular target: Serine/threonine-protein kinase Nek6 (Homo sapiens, UniProt Q9HC98); assay: Inhibition of recombinant NEK6 (unknown origin)
HCC827 [33] = assay: cells; type: functional, cell-based; settings: Homo sapiens, HCC827, 72 h; remark: listed apart in the source
NIH3T3 [34] = settings: Mus musculus, dose 1-10000 nmol/L, time 6.25 hrs
NIH3T3 [35] = settings: Mus musculus, dose 1-10000 nmol/L, time 6.25 hrs; remark: listed apart in the source

Wee1-like protein kinase, sequence (P30291 whole entry): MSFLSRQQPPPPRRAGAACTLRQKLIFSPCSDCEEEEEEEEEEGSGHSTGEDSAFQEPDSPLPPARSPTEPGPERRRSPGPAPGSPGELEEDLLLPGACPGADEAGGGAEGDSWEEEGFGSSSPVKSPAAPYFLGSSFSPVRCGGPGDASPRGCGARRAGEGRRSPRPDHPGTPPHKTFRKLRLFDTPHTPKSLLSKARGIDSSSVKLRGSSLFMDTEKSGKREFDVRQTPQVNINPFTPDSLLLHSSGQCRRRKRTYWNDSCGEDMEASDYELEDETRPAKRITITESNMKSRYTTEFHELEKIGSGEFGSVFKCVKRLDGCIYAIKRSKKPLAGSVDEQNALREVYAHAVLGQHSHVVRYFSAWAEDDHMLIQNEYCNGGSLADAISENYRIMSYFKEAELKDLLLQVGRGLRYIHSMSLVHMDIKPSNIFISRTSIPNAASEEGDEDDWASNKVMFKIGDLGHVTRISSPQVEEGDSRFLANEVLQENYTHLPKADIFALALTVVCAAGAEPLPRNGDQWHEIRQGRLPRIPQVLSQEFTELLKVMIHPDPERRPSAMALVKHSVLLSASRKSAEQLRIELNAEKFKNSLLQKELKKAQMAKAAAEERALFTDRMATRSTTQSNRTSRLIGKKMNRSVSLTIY
Receptor tyrosine-protein kinase erbB-2, sequence (P70424 whole entry): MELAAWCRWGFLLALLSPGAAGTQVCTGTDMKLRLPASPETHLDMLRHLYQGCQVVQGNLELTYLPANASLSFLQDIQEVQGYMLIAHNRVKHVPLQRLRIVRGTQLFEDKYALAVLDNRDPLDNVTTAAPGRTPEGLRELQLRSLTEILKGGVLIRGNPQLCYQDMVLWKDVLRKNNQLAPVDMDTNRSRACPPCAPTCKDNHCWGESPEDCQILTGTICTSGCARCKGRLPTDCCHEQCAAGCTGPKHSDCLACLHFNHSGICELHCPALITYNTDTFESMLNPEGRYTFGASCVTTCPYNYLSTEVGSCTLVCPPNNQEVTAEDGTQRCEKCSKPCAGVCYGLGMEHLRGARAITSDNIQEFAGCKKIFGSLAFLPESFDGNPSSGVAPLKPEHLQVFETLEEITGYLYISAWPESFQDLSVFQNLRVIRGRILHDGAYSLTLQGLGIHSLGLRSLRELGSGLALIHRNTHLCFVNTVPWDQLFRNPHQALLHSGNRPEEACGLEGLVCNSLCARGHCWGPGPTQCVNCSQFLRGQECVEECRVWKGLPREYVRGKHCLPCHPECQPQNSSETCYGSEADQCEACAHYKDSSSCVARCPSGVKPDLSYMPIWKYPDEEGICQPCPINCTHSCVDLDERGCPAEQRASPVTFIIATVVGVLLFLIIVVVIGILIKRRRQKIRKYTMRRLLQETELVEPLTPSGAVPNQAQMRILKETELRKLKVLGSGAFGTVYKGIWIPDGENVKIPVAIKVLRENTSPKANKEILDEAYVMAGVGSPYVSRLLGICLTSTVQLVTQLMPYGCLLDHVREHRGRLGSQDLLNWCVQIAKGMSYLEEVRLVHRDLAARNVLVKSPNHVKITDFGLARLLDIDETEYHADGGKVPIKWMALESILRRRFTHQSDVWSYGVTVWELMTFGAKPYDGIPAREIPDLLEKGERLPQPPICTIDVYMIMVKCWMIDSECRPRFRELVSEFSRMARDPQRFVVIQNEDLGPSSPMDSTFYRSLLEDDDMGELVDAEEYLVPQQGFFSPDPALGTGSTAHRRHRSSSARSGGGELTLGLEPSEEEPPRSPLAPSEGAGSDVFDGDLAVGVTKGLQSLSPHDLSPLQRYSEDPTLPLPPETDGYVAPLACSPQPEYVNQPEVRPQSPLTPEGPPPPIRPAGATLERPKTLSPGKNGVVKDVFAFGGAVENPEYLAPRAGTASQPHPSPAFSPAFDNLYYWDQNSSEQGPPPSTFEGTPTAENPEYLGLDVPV
Receptor tyrosine-protein kinase erbB-3 (Homo sapiens), sequence (P21860 whole entry): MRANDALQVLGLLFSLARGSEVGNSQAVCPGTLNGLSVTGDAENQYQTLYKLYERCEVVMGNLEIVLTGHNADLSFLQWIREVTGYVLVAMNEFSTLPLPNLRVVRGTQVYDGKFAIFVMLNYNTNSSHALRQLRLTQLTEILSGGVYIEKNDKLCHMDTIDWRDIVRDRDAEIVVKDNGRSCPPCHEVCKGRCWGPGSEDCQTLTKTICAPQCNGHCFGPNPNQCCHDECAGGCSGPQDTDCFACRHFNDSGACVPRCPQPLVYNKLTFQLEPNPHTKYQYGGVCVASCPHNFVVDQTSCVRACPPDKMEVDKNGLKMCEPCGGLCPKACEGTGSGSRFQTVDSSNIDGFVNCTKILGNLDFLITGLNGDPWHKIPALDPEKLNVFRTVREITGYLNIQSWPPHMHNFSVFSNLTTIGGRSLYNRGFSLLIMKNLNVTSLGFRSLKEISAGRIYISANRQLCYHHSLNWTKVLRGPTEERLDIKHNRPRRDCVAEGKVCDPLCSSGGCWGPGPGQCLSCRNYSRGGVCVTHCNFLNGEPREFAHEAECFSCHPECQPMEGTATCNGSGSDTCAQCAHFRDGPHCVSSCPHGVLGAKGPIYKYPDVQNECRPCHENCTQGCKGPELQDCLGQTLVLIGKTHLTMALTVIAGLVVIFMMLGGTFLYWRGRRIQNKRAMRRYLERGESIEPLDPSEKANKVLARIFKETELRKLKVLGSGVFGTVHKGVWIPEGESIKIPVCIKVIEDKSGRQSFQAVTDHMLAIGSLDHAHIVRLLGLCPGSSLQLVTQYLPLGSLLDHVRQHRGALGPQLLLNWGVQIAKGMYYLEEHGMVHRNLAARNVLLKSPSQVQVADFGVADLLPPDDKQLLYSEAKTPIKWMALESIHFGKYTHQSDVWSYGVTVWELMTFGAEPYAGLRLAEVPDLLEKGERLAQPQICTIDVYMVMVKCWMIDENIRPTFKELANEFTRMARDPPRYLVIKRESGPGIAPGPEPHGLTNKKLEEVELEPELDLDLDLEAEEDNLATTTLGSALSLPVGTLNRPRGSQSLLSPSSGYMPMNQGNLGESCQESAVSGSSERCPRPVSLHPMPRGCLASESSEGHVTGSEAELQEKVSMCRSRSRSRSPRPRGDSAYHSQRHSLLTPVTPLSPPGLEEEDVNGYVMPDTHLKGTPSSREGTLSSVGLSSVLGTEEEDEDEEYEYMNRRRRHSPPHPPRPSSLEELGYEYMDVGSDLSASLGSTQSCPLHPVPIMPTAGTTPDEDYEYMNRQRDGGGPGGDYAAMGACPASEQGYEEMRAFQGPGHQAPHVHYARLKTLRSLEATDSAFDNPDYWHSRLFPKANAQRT
Mitogen-activated protein kinase 12, sequence (P53778 whole entry): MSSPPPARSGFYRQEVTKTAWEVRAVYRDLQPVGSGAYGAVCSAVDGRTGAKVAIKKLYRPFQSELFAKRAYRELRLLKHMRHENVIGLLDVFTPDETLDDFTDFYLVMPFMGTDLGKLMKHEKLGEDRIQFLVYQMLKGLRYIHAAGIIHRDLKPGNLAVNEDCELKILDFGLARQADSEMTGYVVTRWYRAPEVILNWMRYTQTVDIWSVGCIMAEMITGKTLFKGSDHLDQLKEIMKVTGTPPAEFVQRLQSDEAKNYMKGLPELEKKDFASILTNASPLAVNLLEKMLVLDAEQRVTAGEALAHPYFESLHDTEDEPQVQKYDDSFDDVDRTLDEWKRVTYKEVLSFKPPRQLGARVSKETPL
Insulin-like growth factor 1 receptor, sequence (P08069 31-736 limits assumed): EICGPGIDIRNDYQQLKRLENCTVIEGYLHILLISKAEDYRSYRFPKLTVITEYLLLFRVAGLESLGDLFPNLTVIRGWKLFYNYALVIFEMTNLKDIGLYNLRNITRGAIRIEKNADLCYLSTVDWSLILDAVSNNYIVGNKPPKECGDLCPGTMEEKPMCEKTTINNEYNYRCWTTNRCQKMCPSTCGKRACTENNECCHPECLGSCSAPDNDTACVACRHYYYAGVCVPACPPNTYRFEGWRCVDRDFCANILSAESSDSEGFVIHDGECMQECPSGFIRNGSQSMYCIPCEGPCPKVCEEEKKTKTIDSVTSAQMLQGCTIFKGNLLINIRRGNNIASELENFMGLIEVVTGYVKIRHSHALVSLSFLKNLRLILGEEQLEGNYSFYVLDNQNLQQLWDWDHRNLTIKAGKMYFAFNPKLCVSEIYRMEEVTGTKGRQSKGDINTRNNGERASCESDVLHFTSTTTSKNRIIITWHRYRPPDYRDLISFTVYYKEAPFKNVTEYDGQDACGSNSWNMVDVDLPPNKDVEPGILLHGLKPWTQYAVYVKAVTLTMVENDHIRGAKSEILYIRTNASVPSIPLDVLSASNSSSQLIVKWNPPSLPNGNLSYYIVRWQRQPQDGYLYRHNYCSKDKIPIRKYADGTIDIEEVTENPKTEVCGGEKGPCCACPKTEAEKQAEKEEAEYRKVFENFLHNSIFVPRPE
Insulin-like growth factor 1 receptor, sequence (P08069 741-1367 limits assumed): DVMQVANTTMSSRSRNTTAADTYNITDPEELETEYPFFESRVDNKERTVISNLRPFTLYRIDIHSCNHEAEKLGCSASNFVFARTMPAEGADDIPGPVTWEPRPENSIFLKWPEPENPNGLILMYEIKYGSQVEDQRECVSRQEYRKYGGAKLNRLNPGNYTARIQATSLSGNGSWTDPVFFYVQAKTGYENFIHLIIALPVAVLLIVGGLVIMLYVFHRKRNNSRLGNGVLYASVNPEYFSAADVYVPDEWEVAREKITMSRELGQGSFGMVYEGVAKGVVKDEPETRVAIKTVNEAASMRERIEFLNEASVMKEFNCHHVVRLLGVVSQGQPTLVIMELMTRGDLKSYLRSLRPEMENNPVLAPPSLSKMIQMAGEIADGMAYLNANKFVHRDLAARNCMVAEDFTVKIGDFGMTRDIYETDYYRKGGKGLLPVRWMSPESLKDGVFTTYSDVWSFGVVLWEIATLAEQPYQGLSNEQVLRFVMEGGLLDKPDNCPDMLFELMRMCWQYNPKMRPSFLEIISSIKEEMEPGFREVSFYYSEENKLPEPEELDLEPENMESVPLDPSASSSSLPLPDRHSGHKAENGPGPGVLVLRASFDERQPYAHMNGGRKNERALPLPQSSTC

COc1cc2ncnc(Nc3ccc(F)c(Cl)c3)c2cc1NC(=O)/C=C/CN1CCCCC1 [DACOMITINIB ANHYDROUS]
IC50 (NCI-H441): 4000 nM
IC50 (BaF3 [1]): 2.6 nM
IC50 (BaF3 [2]): 1.9 nM
IC50 (A549): > 10000 nM
inhibition (HCC827 [3]): Active
IC50 (cells [4]): 29 nM
IC50 (BaF3 [5]): 140 nM
IC50 (HCC827 [6]): 2 nM
IC50 (NCI-H3255 [7]): 1570 nM
IC50 [8]: > 10000 nM
IC50 (Wee1-like protein kinase): > 10000 nM
IC50 [9]: 41 nM
IC50 [10]: > 40000 nM
IC50 (Casein kinase 2): > 10000 nM
IC50 [11]: > 10000 nM
IC50 [12]: > 10000 nM
IC50 [13]: > 40000 nM
Activity (HCC827 [14]): Active
inhibition [15]: Active
IC50 (BaF3 [16]): 330 nM
IC50 [17]: > 10000 nM
IC50 (BaF3 [18]): < 1 nM
Activity (NCI-H3255 [19]): Active
IC50 (NCI-H3255 [20]): 7 nM
IC50 [21]: > 10000 nM
IC50 [22]: > 10000 nM
IC50 (NCI-H3255 [23]): 1620 nM
IC50 (cells [24]): 930 nM
IC50 [25]: > 40000 nM
IC50 [26]: > 10000 nM
IC50 [27]: > 40000 nM
IC50 (HCC827 [28]): 14 nM
IC50 (NCI-H3255 [29]): 7 nM
IC50 [30]: > 10000 nM
IC50 (BaF3 [31]): 1.2 nM
IC50 (PC-9): 2 nM
IC50 (Casein kinase I): > 10000 nM
IC50 [32]: > 10000 nM
IC50 (HCC827 [33]): 61 nM
inhibition (NIH3T3 [34]): Active
inhibition (NIH3T3 [35]): Active
